# Assay results pooled from the literature.
# Compare with care: the assays were run in different laboratories.
# Read-out: haemolysis
# Species: human
Compound,tested at,time,pH,haemolysis
COc1c(F)cccc1C=NNc1nc(-c2ccc(F)cc2)cs1,50 µM,30 min,pH 7.4,20%
CCCCCCCCCCCCNCc1ccc(CNC(=O)c2csc3nc[nH]c(=O)c23)cc1,100 µM,1 h,,~3%
Cc1ccc(C=NNc2nc(-c3ccc(F)cc3)cs2)c(Br)c1,100 µM,30 min,pH 7.4,31.6%
O=C(O)CN(CCN(CC(=O)O)CC(=O)O)CC(=O)O,200 µM,1 h,pH 7.2,≤ 1%
Fc1ccc(-c2csc(NN=Cc3cccs3)n2)cc1,10 µM,30 min,pH 7.4,11.4%
c1ccc(CN(CCN(Cc2ccccn2)Cc2ccccn2)Cc2ccccn2)nc1,200 µM,1 h,pH 7.2,≤ 1%
C[C@@H]1[C@H](O)[C@@H](C)/C=C/C=C/C=C/C=C/C=C/C=C/C=C/[C@H](O[C@@H]2O[C@H](C)[C@@H](O)[C@H](N)[C@@H]2O)C[C@@H]2O[C@](O)(C[C@@H](O)C[C@@H](O)[C@H](O)CC[C@@H](O)C[C@@H](O)CC(=O)O[C@H]1C)C[C@H](O)[C@H]2C(=O)O,8 µg/mL,1 h,,102%
NCCc1ccc(Oc2ccc(-c3noc(-c4ccc(O)cc4)n3)cc2)cc1,4 µg/mL,1 h,,2.5%
OC(Cn1cncn1)(Cn1cncn1)c1ccc(F)cc1F,2 µg/mL,1 h,,3.79%
C=C1CC[C@@H]2[C@](C)(CCC[C@]2(C)C(=O)O)[C@H]1CC/C(C)=C/C(=O)O,350 µg/mL,3 h,,50%
CCN(CC)CCCC(C)Nc1ccnc2cc(Cl)ccc12 (stereo not shown),100 mM,45 min,,28.7%
Oc1ccc(Cl)cc1C=NNc1nc(-c2ccc(F)cc2)cs1,10 µM,30 min,pH 7.4,3.11%
C=C1CC[C@@H]2C(C)(C)CCC[C@@]2(C)[C@@H]1CC/C(C)=C/C(=O)OC,500 µg/mL,3 h,,50%
